Columns and labels:
[1] = Semaglutide plasma pharmacokinetics after a single dose of oral semaglutide; type: in vivo, human
Procedure, shortened: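 Same crossover, dosing and fasting. Plasma was drawn predose and 0.5–24 h and analysed by LC-MS/MS (LLOQ 0.73 nmol/L). Trapezoidal AUC0-24h was used; log-transformed mixed models (volume, period fixed; subject random) allowed left-censoring. For correlation, log PK was modelled against log time to complete tablet erosion, assessed by gamma scintigraphy of ¹¹¹In-labelled tablets. 2^β gave the fold change per doubling. All-below-LLOQ profiles were imputed from 0.5×LLOQ.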

[2] = SNAC plasma pharmacokinetics after a single dose of oral semaglutide; type: in vivo, human; conditions: for Median tmax,SNAC: plasma, LC-MS/MS
Procedure, shortened: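 Two-period randomized crossover in 26 fasting healthy men. Each received one 10 mg tablet (coformulated with 300 mg absorption enhancer), upright, between 8 and 11 am, with 50 or 240 mL water. Fasting continued ≥4 h, with 200 mL water at 2 h. Plasma was drawn predose and 10 min–6 h and assayed by protein precipitation LC-MS/MS. Trapezoidal AUC0-6h used actual times. AUC and Cmax were log-transformed; mixed model had volume and period fixed, subject random.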

[3] = linear mixed model, log-transformed
[4] = single oral semaglutide tablet with 300 mg SNAC, fasting healthy men

In the case of CC[C@H](C)[C@H](NC(=O)[C@H](Cc1ccccc1)NC(=O)[C@H](CCC(=O)O)NC(=O)[C@H](CCCCNC(=O)COCCOCCNC(=O)COCCOCCNC(=O)CC[C@H](NC(=O)CCCCCCCCCCCCCCCCC(=O)O)C(=O)O)NC(=O)[C@H](C)NC(=O)[C@H](C)NC(=O)[C@H](CCC(N)=O)NC(=O)CNC(=O)[C@H](CCC(=O)O)NC(=O)[C@H](CC(C)C)NC(=O)[C@H](Cc1ccc(O)cc1)NC(=O)[C@H](CO)NC(=O)[C@H](CO)NC(=O)[C@@H](NC(=O)[C@H](CC(=O)O)NC(=O)[C@H](CO)NC(=O)[C@@H](NC(=O)[C@H](Cc1ccccc1)NC(=O)[C@@H](NC(=O)CNC(=O)[C@H](CCC(=O)O)NC(=O)C(C)(C)NC(=O)[C@@H](N)Cc1cnc[nH]1)[C@@H](C)O)[C@@H](C)O)C(C)C)C(=O)N[C@@H](C)C(=O)N[C@@H](Cc1c[nH]c2ccccc12)C(=O)N[C@@H](CC(C)C)C(=O)N[C@H](C(=O)N[C@@H](CCCNC(=N)N)C(=O)NCC(=O)N[C@@H](CCCNC(=N)N)C(=O)NCC(=O)O)C(C)C [semaglutide], the “2^β, estimated fold change in AUC0-24h,semaglutide if time to CTE is doubled” value [1, 3] is reported as “approximately 2”, the “2^β, estimated fold change in Cmax,semaglutide if time to CTE is doubled” value [1, 3] is reported as “approximately 2” and the “2^β, estimated fold change in tmax,semaglutide if time to CTE is doubled” value [1, 3] is reported as about 1.5. The “AUC0-24h,semaglutide, higher with 50 versus 240 mL water” value ([1]; single 10 mg oral semaglutide) was “approximately 70%” and the “Cmax,semaglutide, higher with 50 versus 240 mL water” value ([1]; single 10 mg oral semaglutide) was “approximately 70%”.
For O=C([O-])CCCCCCCNC(=O)c1ccccc1O.[Na+] [SNAC, sodium N‐(8‐[2‐hydroxybenzoyl]amino) caprylate], the “Median tmax,SNAC” value ([2]; 50 mL water) was 18 min, the “Median tmax,SNAC” value ([2]; 240 mL water) was 18 min and the “AUC0-6h,SNAC, lower with 50 versus 240 mL water” value [2, 4] was 19%. The “Cmax,SNAC, lower with 50 versus 240 mL water” value [2, 4] was 38%.
